# Bioassay records from PubChem.
# Rows were chosen to be rich in hits. Some 11% of all compounds tested hit in one or more screens of this group.
# M1 antag – blocks the rat M1 muscarinic receptor response to acetylcholine; B-score at 10 µM; 64,000 tested, 3.4% active; CHO-M1 cells, Fluo-4 calcium, ACh EC80 antagonist mode; stronger effect = lower value;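 active = calcium fluorescence response, raw or row-and-column corrected B-score, differing from the plate sample mean either way at a set confidence level, mostly lower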
# S1P1 ag pot – agonists and agonism potentiators of human S1P1 receptor | P21453 | S1P1 CRE-bla cells, forskolin, beta-lactamase FRET, potentiator mode; S1P1 agonist co-added at EC20, 2 nM; 100% = saturating reference agonist, 0% = basal | activation, % at 9.5 µM | 56,000 tested, 0.57% active;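 active = activation above a cutoff set at the mean activation of all tested compounds plus 3 SD, cut at about 54% in these data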;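 also: forskolin at 4 µM as EC80 and the EC20 agonist is SEW2871; 100% = SEW2871 at its EC100 plus forskolin at EC80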
# Target sequence (P21453 whole entry, looked up): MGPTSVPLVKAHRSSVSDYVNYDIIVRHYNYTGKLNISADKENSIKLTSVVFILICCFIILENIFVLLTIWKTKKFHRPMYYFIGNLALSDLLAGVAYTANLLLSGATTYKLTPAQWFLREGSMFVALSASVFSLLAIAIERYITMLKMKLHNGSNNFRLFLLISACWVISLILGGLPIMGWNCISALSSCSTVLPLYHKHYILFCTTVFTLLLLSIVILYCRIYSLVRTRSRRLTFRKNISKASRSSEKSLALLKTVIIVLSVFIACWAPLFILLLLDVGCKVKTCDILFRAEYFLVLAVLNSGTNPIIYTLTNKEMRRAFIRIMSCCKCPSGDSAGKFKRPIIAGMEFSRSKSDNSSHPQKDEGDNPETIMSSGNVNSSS
# S1P3 ag – agonists of human S1P3 receptor; activation, % at 4.5 µM; S1P3 NFAT-BLA reporter cells, agonism, FRET ratio; relative to 1 µM S1P, basal subtracted; Q99500; 60,000 tested, 0.1% active;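 active = activation above the screen-wide mean plus 3 SD, cut at about 4.5% in these data, passing the limit was not always enough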
#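 material = human S1P3 NFAT-BLA reporter CHO cells | schedule = 4 h compound at 37 °C, 2 h substrate at RT | measured by = fluorescent BLA substrate, ex 405 nm, em 460/535 nm ratio | controls = 1 µM S1P reference | replication = primary once, confirmation triplicate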
# D1 allo mod – allosteric modulators of human D1 dopamine receptor; P21728; HEK293 D1, CRE-luciferase, dopamine EC30 potentiation; actives deviate in either direction; B-score at 10 µM; 58,000 tested, 5.9% active;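 active = luminescence count or its row- and column-corrected plate score outside the 99.7% band of the plate's sample wells, on either side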
# M1 agonist – activates the M1 muscarinic receptor; CHO-M1 cells, Fluo-4 calcium fluorescence, agonist mode; stronger effect = higher value; B-score at 10 µM; 64,000 tested, 3% active;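 active = fluorescence rise, raw or as B-score row- and column-corrected plate score, outside the 99.7% band of its plate's samples, either direction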
# D1 PAM confirm – D1 receptor (human) allosteric modulation, confirmed; shares compounds with D1 allo mod; HEK293 D1 CRE-luciferase, dopamine EC30 potentiation; stronger effect = higher value; luminescence at 10 µM; 2,200 tested, 88% active; AID 642;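 active = luminescence in either of two replicates above the same-plate mean plus 3 SD of the low-dose dopamine control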
# D1 ag no DA – activates D1 CRE-luciferase signal without dopamine present; shares compounds with D1 allo mod; 1,900 tested, 0.8% active; luminescence at 10 µM; HEK293 D1 CRE-luciferase, luminescence, no dopamine; stronger effect = higher value; AID 646; in the data active = luminescence above about 3900
# Isoprot counter – alters isoproterenol CRE-luciferase response in HEK293 cells; shares compounds with D1 allo mod; HEK293 D1 CRE-luciferase, isoproterenol EC30 counter-screen; calls only at 10 µM; 2,200 tested, 63% active; AID 647;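 active = luminescence in either replicate above plate mean of wells with a partly effective reference agonist dose plus 3 SD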;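 also: isoproterenol raises cAMP through native beta-adrenoceptor Gs so signal bypasses D1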
# The depositor's hits bear a star; i = inactive; . = not tested or not shown; + = active, no number.
SMILES,M1 antag,S1P1 ag pot,S1P3 ag,D1 allo mod,M1 agonist,D1 PAM confirm,D1 ag no DA,Isoprot counter
CCOC(=O)N1CCC(n2c(SCC(=O)Nc3ccccc3OC)nc3ccccc3c2=O)CC1,-0.13,.,.,-0.25,1.8,.,.,.
O=C(O)CCCC(=O)Nc1ccccc1Br,1.3,-5,-1,7.2*,0.25,4184,.,i
CCCc1nc2sc3c(SCC(=O)NCc4ccco4)ncnc3c2c2c1CCC2,-0.39,.,.,5.3*,-0.54,8768*,1628,i
Cc1nc(SCC(=O)NCc2ccco2)c2c3c(sc2n1)CCCC3,0.0085,-42,0,.,0.043,.,.,.
CCOC(=O)c1nnn(-c2nonc2N)c1-c1ccc(OC)cc1,-1,-32,1,11*,-0.28,22732*,1492,+
CCc1c(C(=O)Nc2ccc(S(=O)(=O)N3CCOCC3)cc2)csc1C,-0.51,5,-1,-0.074,1.4,.,.,.
COc1cc2c(cc1OC)-c1cc(N3CCCCCC3)nc(=O)n1CC2,0.17,-78,2,3.9*,-0.31,21696*,2196,+
Cc1nc(CN2CCN(C(=O)c3ccc(Br)cc3)CC2)cs1,-0.38,4,0,0.017,-0.32,.,.,.
CCNc1nc(NC(C)C)nc(N(C#N)Cc2ccccc2)n1,0.21,-12,0,8.9*,0.85,22672*,1600,+
NC(=O)C1CCN(C(=O)C2c3ccccc3C(=O)N3CCc4ccccc4C23)CC1 (stereo not given),-0.15,2,0,0.047,0.036,.,.,.
CC(OC(=O)CCCN1C(=O)c2ccccc2C1=O)C(=O)Nc1ncc(Cl)cc1Cl (stereo not given),-0.068,-8,-2,0.082,-0.3,.,.,.
CCSc1ccccc1C(=O)Nc1cccc(OC)c1,-0.55,15,-1,-0.16,0.95,.,.,.
COc1ccc2nc(NC(=O)C3CCCN3S(=O)(=O)c3ccc(C)cc3)sc2c1 (stereo not given),-0.3,7,-1,-1.5,-0.4,.,.,.
Cc1cc2nc(-c3ccco3)cc(C(F)(F)F)n2n1,-0.28,-17,0,32*,0.13,22332*,.,+
COc1cc(C(=O)Nc2cccc(-c3nncn3C)c2)cc(OC)c1OC,1.2,-4,-1,-0.43,0.89,.,.,.
O=C1Nc2ccccc2C1(O)Cc1ccncc1 (stereo not given),0.21,16,-1,-0.046,-0.19,.,.,.
CCSCCOC(=O)C1=C(C)NC2=C(C(=O)CCC2)C1c1coc2ccccc2c1=O (stereo not given),0.6,-24,-2,0.38,0.72,.,.,.
O=C(Nc1cccnc1)c1cnn2cccnc12,0.00026,-16,-1,4.6*,-0.53,7304*,1520,+
CCN(CCCNC(=O)CN(C)S(=O)(=O)c1cccc2nsnc12)c1cccc(C)c1,-0.36,2,0,3.5*,-0.27,13504*,1728,i
CCC(=O)c1cn(CC(=O)NCc2cccnc2)c2ccccc12,0.14,1,0,-0.44,0.98,.,.,.
CC1Cc2nc(SCC(=O)Nc3ccc4c(c3)OCO4)n(-c3ccc(F)cc3)c(=O)c2S1 (stereo not given),0.43,-2,-1,-0.063,0.66,.,.,.
CCOC(=O)C1=C(C)NC(=O)NC1c1cc(Br)c(O)c(OC)c1 (stereo not given),0.0072,-23,0,0.13,-0.71,.,.,.
COc1ccc(-c2nnc(CSc3nc4ccccc4c(=O)n3CC(C)C)o2)cc1OC,0.61,-8,0,5.8*,-0.42,6848*,.,+
CCNC(=O)c1c(O)c2ccccc2[nH]c1=O,-0.47,-19,0,11*,-0.049,15428*,.,+
CCn1c(=O)c(C(=O)NCc2cccnc2)c(O)c2ccccc21,0.57,.,.,4.8*,-0.96,13308*,1676,i
SMILES,M1 antag,S1P1 ag pot,S1P3 ag,D1 allo mod,M1 agonist,D1 PAM confirm,D1 ag no DA,Isoprot counter
CC1(C)Cc2c(c(-c3ccco3)[nH]c(=O)c2C#N)CO1,0.2,-3,-1,4.3*,0.087,15660*,1772,+
CCc1ccc(NC(=O)C2CC=CCC2C(=O)O)cc1 (stereo not given),-0.23,.,.,1.4,0.27,.,.,.
CCOc1ccc(CC(=O)C2C(=O)CCCC2=O)cc1OCC,0.32,3,0,4.3*,-0.41,10588*,1684,+
CCCCOc1ccc(C(=O)N2CCC(C)CC2)cc1,0.084,-12,0,-0.061,0.67,.,.,.
CCCCOc1cccc(NC(=O)CSc2nccn2C)c1,0.45,-10,0,0.48,1.3,.,.,.
C=CCn1sc(=N)c(C#N)c1N,-0.085,4,0,.,-0.16,.,.,.
COc1ccc(-c2nnc(SCC(=O)c3[nH]c(C)c(C(C)=O)c3C)o2)cc1,-1.1,31,0,-1.7,-1,.,.,.
COC(=O)CCCC(=O)Nc1c(F)c(F)c(F)c(F)c1F,-0.08,-26,0,0.0065,-0.2,.,.,.
COc1ccccc1CC1(C)NC(=O)N(CC(=O)N2CC(C)OC(C)C2)C1=O (stereo not given),1.4,.,.,-0.48,-0.53,.,.,.
CCOC(=O)c1cnn(-c2cccc(Cl)c2)c1N,-0.63,-22,0,4.6*,-0.52,12468*,1660,i
CC(=O)NCCn1c(SCc2ccccc2F)nc2ccccc2c1=O,-0.1,-17,-1,9.1*,0.061,8204*,1528,+
COc1cccc(-c2cc(C(F)(F)F)n3nc(N)nc3n2)c1,0.31,-34,0,7.3*,1,15000*,1596,+
c1ccc(Oc2nc(Oc3ccccc3)nc(N3CCOCC3)n2)cc1,-0.43,-28,0,3.7*,-1,6884*,.,+
CSc1ncccc1C(=O)OCn1nnc2ccccc2c1=O,0.6,6,2,3.3*,-0.37,9044*,1656,+
CCC(C)(C)NC(=O)CN(C(=O)c1snc(C(N)=O)c1N)c1ccc2c(c1)OCCO2,-0.55,-14,-1,6.6*,-1.7,4748,1392,i
CCCC1(C(=O)OCC)NC(c2ccc(N(C)C)cc2)C2C(=O)N(c3ccc(OCC)cc3)C(=O)C21 (stereo not given),0.98,0,-1,2.9*,0.18,4600,1488,i
COc1ccccc1N1CCN(C(=O)CCCCn2c(=O)[nH]c3ccsc3c2=O)CC1,0.19,-7,0,0.17,0.28,.,.,.
CCN(CC)CCCNc1cc2n(c(=O)n1)CCc1cc(OC)c(OC)cc1-2,-0.011,-8,0,0.2,-0.58,.,.,.
CCCCCn1c(Sc2nc3ccccc3s2)nc2c1c(=O)[nH]c(=O)n2C,0.81,-9,0,17*,0.068,22672*,1660,+
CCCS(=O)(=O)N1CCC(C(=O)N2CCC(Cc3ccccc3)CC2)CC1,-0.42,1,-1,-0.022,0.31,.,.,.
COc1ccc(-c2noc(CCC(=O)Nc3cccc(C)c3)n2)cc1,0.056,10,0,-0.1,-0.16,.,.,.
